In the library only some 1.6% were active in any assay of this set; here they are far more common.
TDP2 absorb – blocks human TDP2 phosphodiesterase activity | inhibition, % at 12.8 µM | 370,000 compounds, 0.34% hits | AID 720702 | recombinant TDP2, T5PNP hydrolysis, p-nitrophenol absorbance 415 nm | O95551;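 active = inhibition above the mean of all tested compounds plus 3 SD, set per campaign, cut at about 25% in these data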;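 note: 0% = DMSO with enzyme and 100% = buffer with substrate but no TDP2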
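Incubation: 2 h at 37 °C; Test system: recombinant human TDP2; Quantity: enzyme 120 nM; Read-out basis: percent inhibition; Medium: 50 mM Tris-HCl pH 7.5 with Mg2+, KCl, DTT, BSA; Repeats: single replicate; Compound: 12.8 µM single point, 1% DMSO; Signal: epi absorbance; Reagent: 5 mM T5PNP chromogenic substrate; Benchmarks: no-enzyme high, DMSO-plus-enzyme low.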
UHRF1 MBD2 ctr – blocks human UHRF1 binding to methylated DNA; Q96T88; UHRF1 binding to methylated oligo, TR-FRET; inhibition, % at 4.4 µM; 370,000 compounds, 0.75% hits; AID 687016; in the data active = inhibition above about 21%;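 note: UHRF1 SRA domain binding a hemimethylated CpG hairpin DNA probe; 0% = median of test compound wells and 100% = reference inhibitor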
LEDGF integ inh – blocks HIV-1 LEDGF/p75-dependent DNA integration; TR-FRET IN-LEDGF/p75 DNA integration, Eu/Cy5; inhibition, % at 3.7 µM; 370,000 compounds, 0.64% hits;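 active = inhibition above the screen-wide mean plus 3 SD, cut at about 13% in these data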;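 note: signal is the Cy5 over europium emission ratio at 671 and 618 nm; 0% = plate median of compound wells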
MBD2 inh – blocks human MBD2 binding to methylated DNA; 370,000 compounds, 0.31% hits; Q9UBB5; inhibition, % at 4.4 µM; TR-FRET, MBD2 binding to methylated oligonucleotide; in the data active = inhibition above about 13%
Target sequence (Q9UBB5 whole entry, looked up): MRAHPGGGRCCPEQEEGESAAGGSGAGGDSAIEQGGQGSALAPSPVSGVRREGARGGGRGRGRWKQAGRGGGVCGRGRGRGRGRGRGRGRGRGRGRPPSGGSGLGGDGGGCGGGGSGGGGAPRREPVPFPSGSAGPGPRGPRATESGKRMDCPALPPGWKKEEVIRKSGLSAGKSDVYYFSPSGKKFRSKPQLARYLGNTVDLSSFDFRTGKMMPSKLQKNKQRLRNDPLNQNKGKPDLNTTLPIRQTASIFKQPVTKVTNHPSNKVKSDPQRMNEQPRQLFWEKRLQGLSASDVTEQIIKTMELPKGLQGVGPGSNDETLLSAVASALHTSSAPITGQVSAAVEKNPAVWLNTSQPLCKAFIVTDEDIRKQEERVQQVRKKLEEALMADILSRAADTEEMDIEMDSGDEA
IN multimer up – counter-screen for LEDGF/p75 integration inhibitors: HIV-1 integrase multimerization activators | activation, % at 7.7 µM | 2,000 compounds, 17% hits | AID 1053131 | shares compounds with LEDGF integ inh | TR-FRET HIV-1 integrase multimerization, biochemical; in the data active = activation above about 8.9%
TR-FRET interf – optically interferes with TR-FRET readout in LEDGF counter-screen; shares compounds with LEDGF integ inh; TR-FRET optical interference counterscreen, HIV-1 IN multimerization; inhibition, % at 7.7 µM; 2,000 tested, under 10 active;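 active = inhibition above the mean over all tested compounds plus 3 SD, which no compound reached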;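 note: 0% = integrase with antibodies and DMSO and 100% = antibodies without integrase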
LEDGF integ conf – confirmation of HIV-1 LEDGF/p75-dependent integration inhibitors. inhibition, % at 3.7 µM. shares compounds with LEDGF integ inh. AID 1053136. TR-FRET LEDGF/p75-dependent HIV-1 integration, biochemical. 2,000 compounds, 36% hits; in the data active = inhibition above about 14%
* marks the source's active call; other numbers are inactive results; . = no result given.

SMILES | TDP2 absorb | UHRF1 MBD2 ctr | LEDGF integ inh | MBD2 inh | IN multimer up | TR-FRET interf | LEDGF integ conf
CC(C)(C)c1ccc(C(=O)Nc2cc(Cl)ccc2-c2nn[nH]n2)cc1 | -1 | 1 | -1 | -3 | . | . | .
CNC[C@H](O)c1ccc(O)c(O)c1 | 11 | 6 | 18* | 1 | 1 | -3 | 0
CC(=O)N1CCN(c2ccc(N3CCN(Cc4ccccc4)[C@H](C)C3)c(C)c2)[C@@H](C)C1 | -13 | 1 | 2 | 1 | . | . | .
Cc1nc2ccccc2nc1OCC(=O)Nc1ccccc1 | 3 | -2 | 17* | -1 | 1 | -4 | 1
CCCCCC[C@H](CN(CCCC)S(C)(=O)=O)c1ccccc1 | 0 | -3 | 1 | -1 | . | . | .
CCC(CC)C(=O)OCC(=O)NC12CC3CC(CC(C3)C1)C2 | 3 | 5 | 14* | -2 | -2 | 10 | 6
CC(C)(C)C(=O)O[C@@H]1CCC[C@@]2(C(=O)N(Cc3ccccc3)c3ccccc32)[C@H]1NC(=O)CCc1ccccc1 | -4 | -2 | 3 | -7 | . | . | .
Cn1c(=O)c2cc(S(=O)(=O)N3CCN(c4ccccc4Cl)CC3)ccc2n(C)c1=O | 8 | 0 | -2 | -3 | . | . | .
O=C1NC(=Nc2ccc(O)cc2)S/C1=C\C=C\c1ccco1 | 18 | 5 | 39* | -5 | 18* | -93 | 53*
CNC(=O)CSc1nc2ccccc2c(=O)n1-c1cc(OC)ccc1OC | -5 | 0 | 18* | -2 | -2 | 12 | -9
CS(=O)(=O)N1CCC2(CC1)OCCN2S(=O)(=O)c1ccccc1 | -12 | 0 | 3 | -4 | . | . | .
COC(=O)C1=C(N)N(c2ccc(F)cc2)C2=C(C(=O)CCC2)C1c1ccc2c(c1)OCO2 (configuration not stated) | 0 | 4 | 18* | -2 | 0 | 0 | -10
O=[N+]([O-])c1ccccc1/C=C/C=Nn1c(-c2ccc(F)cc2)n[nH]c1=S | -7 | -1 | 7 | 2 | . | . | .
Cc1cccc(NC(=O)C2CCCN2S(=O)(=O)c2cccc3cccnc23)c1C (configuration not stated) | 3 | 0 | 1 | 0 | . | . | .
O=C(Cn1cc(COc2ccccc2[N+](=O)[O-])nn1)c1ccc(O)cc1 | 3 | 1 | -1 | -3 | . | . | .
O=C(/C=C/c1ccco1)Nc1ccccc1C(=O)O | 0 | 24* | 17* | 4 | 1 | -3 | 33*
Cc1ccc(/C=C2/CNC/C(=C/c3ccc(C)cc3)C2=O)cc1 | 4 | 2 | 92* | 3 | 3 | -11 | 7
Cc1ccccc1-c1cccc2c3c([nH]c12)[C@@H]1C[C@H]2[C@@H](CN1CC3)[C@H](C)ON2C | -18 | 2 | -2 | 5 | . | . | .
CC1CCN(S(=O)(=O)c2cccc(C(=O)NCc3ccco3)c2)CC1 | 7 | -2 | -2 | 3 | . | . | .
NC[C@H](O)c1ccc(O)c(O)c1 | 3 | 5 | 15* | 4 | 1 | -7 | -10
CCCC(=O)OC12CCCN(C1)/C(=C/c1cccc(OC)c1)C2 (configuration not stated) | -2 | 3 | 1 | -4 | . | . | .
O=C(NCC1CCCO1)c1cccnc1NCc1ccc(F)cc1 (configuration not stated) | 1 | 3 | 1 | -4 | . | . | .
COc1cc2nc(CC(C)C)n(NC(=O)c3ccccc3)c(=O)c2cc1OC | 15 | 1 | 0 | -3 | . | . | .
Cc1ccc(S(=O)(=O)N2CCN(C(=O)c3cc4c(s3)CCCC4)CC2)cc1 | -5 | 5 | 6 | -2 | . | . | .
COc1cccc(-c2cnc3c(NC=O)cc(-c4ccoc4)cn23)c1 | 4 | -2 | 13* | 0 | 1 | -7 | 5
SMILES | TDP2 absorb | UHRF1 MBD2 ctr | LEDGF integ inh | MBD2 inh | IN multimer up | TR-FRET interf | LEDGF integ conf
COCCCNC(=O)/C(C#N)=C/c1ccc(OCC(=O)O)c(OC)c1 | -1 | 34* | 17* | 7 | 23* | -115 | 36*
CN(C)CCn1nnnc1SCC1=C(C(=O)O)N2C(=O)[C@@H](NC(=O)Cc3csc(N)n3)[C@H]2SC1 | 13 | 39* | 24* | 9 | 6 | -28 | 19*
COc1cccc(C2C(C#N)=C(N)Oc3cc(N)ccc32)c1OC (configuration not stated) | 11 | -8 | 15* | 0 | 3 | -9 | -9
COc1ccc(NC(=O)N2CCC(N(C)CCC(C)C)CC2)cc1OC | 0 | -3 | 4 | -3 | . | . | .
COc1ccc(NS(=O)(=O)c2ccc3c(c2)[C@H]2C=CC[C@H]2[C@@H](c2ccc(C(=O)O)cc2)N3)cc1 | 2 | 20 | 52* | 5 | 26* | -94 | 58*
COc1ccccc1CN=Cc1[nH]c2ccc(Br)c(Cl)c2c1O | 0 | -4 | 1 | -3 | . | . | .
CCC(NC(=O)c1ccc2c(c1)c(C)c(C)n2Cc1ccc(-c2ccccc2C#N)cc1)c1ccccc1 (configuration not stated) | -9 | 4 | -4 | 7 | . | . | .
Cc1cc(C=O)c(C)n1-c1ccc(Cl)c(C(=O)O)c1 | -11 | 47* | 21* | 3 | 0 | -1 | 21*
CCS(=O)(=O)N1CCC2(CC1)OCCN2S(=O)(=O)c1ccccc1 | -1 | 17 | 26* | 8 | -6 | 22 | 6
CC(C)NC(=O)N[C@H]1C[C@@H]2O[C@@H](CO)CC[C@@H]2O[C@@H]1CCc1ccc(-c2ccc(F)cc2)cc1 | 3 | 0 | 4 | 1 | . | . | .
O=c1[nH]c2cc3c(cc2cc1CN(Cc1nnnn1CC1CCCO1)C1CCCCC1)OCO3 (configuration not stated) | -14 | -8 | 18* | -7 | 2 | -6 | -2
OC(CNCc1ccccc1)COCc1ccc(Cl)cc1 (configuration not stated) | 11 | 3 | 4 | 2 | . | . | .
Cn1nnnc1SCC(=O)N1CCN(c2ccc(Cl)cc2)CC1 | 7 | -1 | 57* | 2 | 1 | -3 | 2
COc1ccc(C=NNC(=O)Cc2cc(=O)[nH][nH]2)c(OC)c1 | 12 | -6 | -1 | -2 | . | . | .
CCCCn1c(NC(=O)C2CCCCC2)nc2ccccc21 | -15 | 0 | 28* | 2 | 1 | -3 | 17*
COc1ccc(-c2csc(C(C)(O)c3cccc(OC)c3)n2)cc1 (configuration not stated) | -8 | -3 | 22* | 2 | 0 | 0 | -5
COC(=O)C1CN(Cc2cn(CCOC(C)=O)nn2)CCS(=O)(=O)N1Cc1ccc(F)cc1 (configuration not stated) | 0 | 14 | 1 | 9 | . | . | .
COc1ccc(-n2c(SCC(=O)Nc3ccc(OCc4ccccc4)cc3)nnc2-c2ccc(C)cc2)cc1 | 2 | -1 | 3 | -1 | . | . | .
COC(=O)[C@]12C[C@H](CC(=O)NCCc3ccccc3OC)C(=O)N(CCc3ccc(OC)c(OC)c3)C1=C[C@H](C1CCCC1)O[C@@H]2C | -4 | -3 | -3 | -6 | . | . | .
Nc1ccn([C@@H]2O[C@H](C(=O)N[C@H](Cc3ccccc3)C(=O)N3CCSC3)[C@@H](O)[C@H]2O)c(=O)n1 | 0 | -3 | 1 | 2 | . | . | .

Compound activity (PubChem BioAssay)
